Converted amounts (≈) assume the structure as drawn.
How the values were obtained:
Escherichia coli [1] = test: Antimicrobial activity against Escherichia coli ATCC 25922 after 24 hrs by agar well diffusion method; type: functional
Procedure, shortened: (§1)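 Agar well diffusion. Inocula of 100 µL: bacteria 1 × 10^8 CFU/mL on nutrient agar, yeast 1 × 10^6 CFU/mL on Sabouraud dextrose agar, fungi 1 × 10^4 spore/mL on potato dextrose agar. 10 mm wells received 100 µL of compound at 100 mg/mL in DMSO. Bacteria incubated 24 h at 37 °C, fungi 48 h at 28 °C. Controls were DMSO, ciprofloxacin 50 µg/mL and ketoconazole 50 µg/mL. Inhibition zone diameter in mm, scored N.A. to ++++, average of triplicates.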

Pseudomonas aeruginosa [2] = test: Antimicrobial activity against Pseudomonas aeruginosa ATCC 27953 after 24 hrs by agar well diffusion method; type: functional; procedure, shortened: as §1
Staphylococcus aureus [3] = test: Antimicrobial activity against Staphylococcus aureus ATCC 29213 after 24 hrs by agar well diffusion method; type: functional; procedure, shortened: as §1
Klebsiella pneumoniae [4] = test: Antimicrobial activity against Klebsiella pneumoniae ATCC 13883 after 24 hrs by agar well diffusion method; type: functional; procedure, shortened: as §1
Priestia megaterium [5] = test: Antimicrobial activity against Bacillus megaterium ATCC 9885 after 24 hrs by agar well diffusion method; type: functional; procedure, shortened: as §1
Priestia megaterium [6] = test: Antimicrobial activity against Bacillus megaterium ATCC 9885 after 24 hrs by two fold serial dilution technique; type: functional; settings: ATCC 9885, 24 h
Procedure, shortened: (§2)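 Tested only compounds giving inhibition zones ≥ 16 mm, by two-fold serial dilution in nutrient broth. Final concentrations were […], 175, 87.5, 43.8 and 21.9 µg/mL. Each 5 mL tube received 0.1 mL inoculum of about 1 × 10^8 CFU/mL and was incubated 24 h at 37 °C. MIC was the lowest concentration with no growth.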

Staphylococcus aureus [7] = test: Antimicrobial activity against Staphylococcus aureus ATCC 29213 after 24 hrs by two fold serial dilution technique; type: functional; settings: ATCC 29213, 24 h; procedure, shortened: as §2
Pseudomonas aeruginosa [8] = test: Antimicrobial activity against Pseudomonas aeruginosa ATCC 27953 after 24 hrs by two fold serial dilution technique; type: functional; settings: ATCC 27953, 24 h; procedure, shortened: as §2
Bacillus subtilis [9] = test: Antimicrobial activity against Bacillus subtilis ATCC 6633 after 24 hrs by agar well diffusion method; type: functional; procedure, shortened: as §1
Bacillus subtilis [10] = test: Antimicrobial activity against Bacillus subtilis ATCC 6633 after 24 hrs by two fold serial dilution technique; type: functional; settings: ATCC 6633, 24 h; procedure, shortened: as §2
Escherichia coli [11] = test: Antimicrobial activity against Escherichia coli ATCC 25922 after 24 hrs by two fold serial dilution technique; type: functional; settings: ATCC 25922, 24 h; procedure, shortened: as §2
Candida albicans = test: Antimicrobial activity against Candida albicans NRRL Y-477 after 48 hrs by agar well diffusion method; type: functional; procedure, shortened: as §1
Klebsiella pneumoniae [12] = test: Antimicrobial activity against Klebsiella pneumoniae ATCC 13883 after 24 hrs by two fold serial dilution technique; type: functional; settings: ATCC 13883, 24 h; procedure, shortened: as §2
Aspergillus niger = test: Antimicrobial activity against Aspergillus niger after 48 hrs by agar well diffusion method; type: functional; procedure, shortened: as §1
[13] = Cytotoxicity against mouse EAC cells assessed as cell viability using trypan blue staining after 2 hrs by hemocytometer analysis; type: functional, cell-based; settings: Ehrlich
[14] = Antioxidant activity assessed as ABTS radical scavenging activity at 2 mM; type: functional
Procedure, shortened: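 ABTS (60 µM, 2 mL) was oxidized with MnO2 (25 mg/mL, 3 mL) in 0.1 M phosphate buffer pH 7, then centrifuged and filtered, with A734 adjusted to about 0.5. 50 µL of 2 mM compound in MeOH/phosphate buffer (1:1) was added. Colour loss expressed as % inhibition. L-ascorbic acid was the standard; blank and negative controls used MeOH/buffer.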

[15] = Antioxidant activity in rat erythrocytes assessed as inhibition of peroxyl radicals-induced hemolysis at 2 mM after 2 hrs; type: functional; settings: Erythrocyte, read-out: INH
Procedure, shortened: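 Rat blood from cardiac puncture, heparinized. Erythrocytes were washed three times in 0.15 M NaCl. A 10% suspension in PBS pH 7.4 was mixed with an equal volume of 200 mM AAPH in PBS containing sample, then shaken at 37 °C for 2 h. Mixture diluted with 8 volumes of PBS and centrifuged; supernatant A540 compared with a water-lysed sample for complete hemolysis. L-ascorbic acid was the positive control. Mean ± SD.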

O=C(O)c1cn(C2CC2)c2cc(N3CCNCC3)c(F)cc2c1=O [CIPROFLOXACIN]
diameter of the inhibition zone (DIZ) (Escherichia coli [1]): 16 mm | diameter of the inhibition zone (DIZ) (Pseudomonas aeruginosa [2]): >=21 mm | diameter of the inhibition zone (DIZ) (Staphylococcus aureus [3]): 16 mm | diameter of the inhibition zone (DIZ) (Klebsiella pneumoniae [4]): >=21 mm | diameter of the inhibition zone (DIZ) (Priestia megaterium [5]): 16 mm | MIC (Priestia megaterium [6]): 21.9 µg/mL (≈ 66.1 µM) | MIC (Staphylococcus aureus [7]): 21.9 µg/mL (≈ 66.1 µM) | MIC (Pseudomonas aeruginosa [8]): 10.9 µg/mL (≈ 32.9 µM) | diameter of the inhibition zone (DIZ) (Bacillus subtilis [9]): >=21 mm | MIC (Bacillus subtilis [10]): 10.9 µg/mL (≈ 32.9 µM) | MIC (Escherichia coli [11]): 21.9 µg/mL (≈ 66.1 µM) | diameter of the inhibition zone (DIZ) (Candida albicans): <=4 mm | MIC (Klebsiella pneumoniae [12]): 10.9 µg/mL (≈ 32.9 µM) | diameter of the inhibition zone (DIZ) (Aspergillus niger): <=4 mm

C/C(=N\N=C1\NC(=O)CS1)c1nc(-c2ccccc2)[nH]c1C
diameter of the inhibition zone (DIZ) (Escherichia coli [1]): <=4 mm | diameter of the inhibition zone (DIZ) (Pseudomonas aeruginosa [2]): <=4 mm | diameter of the inhibition zone (DIZ) (Staphylococcus aureus [3]): 16 mm | diameter of the inhibition zone (DIZ) (Klebsiella pneumoniae [4]): 16 mm | diameter of the inhibition zone (DIZ) (Priestia megaterium [5]): <=4 mm | MIC (Staphylococcus aureus [7]): 43.8 µg/mL (≈ 140 µM) | diameter of the inhibition zone (DIZ) (Bacillus subtilis [9]): 16 mm | MIC (Bacillus subtilis [10]): 43.8 µg/mL (≈ 140 µM) | diameter of the inhibition zone (DIZ) (Candida albicans): <=4 mm | MIC (Klebsiella pneumoniae [12]): 21.9 µg/mL (≈ 69.9 µM) | diameter of the inhibition zone (DIZ) (Aspergillus niger): <=4 mm

C/C(=N\NC(=O)/C(C#N)=C\c1ccc(F)cc1)c1nc(-c2ccccc2)[nH]c1C
diameter of the inhibition zone (DIZ) (Escherichia coli [1]): 16 mm | diameter of the inhibition zone (DIZ) (Pseudomonas aeruginosa [2]): 16 mm | diameter of the inhibition zone (DIZ) (Staphylococcus aureus [3]): >=21 mm | diameter of the inhibition zone (DIZ) (Klebsiella pneumoniae [4]): 10 mm | diameter of the inhibition zone (DIZ) (Priestia megaterium [5]): >=21 mm | MIC (Priestia megaterium [6]): 21.9 µg/mL (≈ 56.5 µM) | IC50 [13]: 85.2 µg/mL (≈ 220 µM) | inhibition [14]: 68.6% | MIC (Staphylococcus aureus [7]): 21.9 µg/mL (≈ 56.5 µM) | MIC (Pseudomonas aeruginosa [8]): 21.9 µg/mL (≈ 56.5 µM) | diameter of the inhibition zone (DIZ) (Bacillus subtilis [9]): 16 mm | percent hemolysis at 2000 µM [15]: 0.86% | MIC (Bacillus subtilis [10]): 43.8 µg/mL (≈ 113 µM) | MIC (Escherichia coli [11]): 21.9 µg/mL (≈ 56.5 µM) | diameter of the inhibition zone (DIZ) (Candida albicans): <=4 mm | diameter of the inhibition zone (DIZ) (Aspergillus niger): <=4 mm

Source: ChEMBL document CHEMBL1770090, “Synthesis, antimicrobial, antioxidant, anti-hemolytic and cytotoxic evaluation of new imidazole-based heterocycles” (Eur J Med Chem, 2011)
